High-throughput results: PubChem BioAssay, several laboratories
Arr AP2 block – blocks beta-arrestin peptide binding to AP2 adaptin; FITC-arrestin peptide / GST-AP2 beads, flow cytometry; AP2 beta2 appendage carries R879A mutation; inhibition, % at 10 µM; hit rate 0.31% among 340,000; AID 504490;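 active = inhibition above a set limit, near 3 SD of compounds lacking own fluorescence, cut at about 54% in these data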
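System: GST-AP2 R879A glutathione beads; medium: PBS, Tween 20 0.05%, BSA 0.1%; reagent: fluorescein-tagged arrestin peptide at 50 nM final; schedule: pre-incubation 12 min, peptide binding 1 h, room temperature; detection: flow cytometry, FL1 (488/535 nm); read-out: inhibition as reduced fluorescein signal on beads, percent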
UHRF1 MBD2 ctr – human UHRF1 methylated DNA binding inhibitors | UHRF1 binding to methylated oligo, TR-FRET | inhibition, % at 4.4 µM | hit rate 0.75% among 370,000 | Q96T88; in the data active = inhibition above about 21%;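 note: UHRF1 SRA domain binding a hemimethylated CpG hairpin DNA probe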
Rin1 Abl inh – human Rin1-Abl interaction inhibition. P00519+Q13671. TR-FRET Rin1/Abl binding, biochemical. inhibition, % at 7.35 µM. hit rate 0.4% among 360,000. AID 588664; in the data active = inhibition above about 5%, passing the limit was not always enough
B2AR ag – agonists of human beta-2 adrenergic receptor inducing internalization. hit rate 0.43% among 340,000. response, % (no concentration beside the values). P07550. AID 504454. Am2.2-beta2AR cells, FAP receptor internalization, flow cytometry;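 active = response above a set limit, near 3 SD of response in nonfluorescent compounds, cut at about 42% in these data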
ABHD5 PLIN5 PPI – blocks binding of human ABHD5 to perilipin-5; Q00G26+Q8WTS1; Split G. princeps luciferase complementation, luminescence, 4 h; inhibition, % at 4 µM; hit rate 0.78% among 360,000;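 active = inhibition above the mean inhibition across every tested compound plus 3 SD, cut at about 22% in these data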
Target sequence (Q00G26 whole entry, looked up): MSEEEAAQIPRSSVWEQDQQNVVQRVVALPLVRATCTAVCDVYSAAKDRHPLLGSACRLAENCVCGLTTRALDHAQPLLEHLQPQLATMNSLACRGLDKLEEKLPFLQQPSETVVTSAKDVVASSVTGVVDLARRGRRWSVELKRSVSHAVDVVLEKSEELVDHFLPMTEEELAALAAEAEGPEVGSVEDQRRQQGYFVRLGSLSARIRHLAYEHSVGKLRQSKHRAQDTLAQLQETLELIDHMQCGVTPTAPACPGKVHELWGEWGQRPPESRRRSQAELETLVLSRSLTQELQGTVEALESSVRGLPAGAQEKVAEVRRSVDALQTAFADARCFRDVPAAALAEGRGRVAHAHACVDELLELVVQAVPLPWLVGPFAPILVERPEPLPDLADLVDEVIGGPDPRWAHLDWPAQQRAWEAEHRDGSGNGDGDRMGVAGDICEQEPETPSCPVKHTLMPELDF
Target sequence (Q8WTS1 whole entry, looked up): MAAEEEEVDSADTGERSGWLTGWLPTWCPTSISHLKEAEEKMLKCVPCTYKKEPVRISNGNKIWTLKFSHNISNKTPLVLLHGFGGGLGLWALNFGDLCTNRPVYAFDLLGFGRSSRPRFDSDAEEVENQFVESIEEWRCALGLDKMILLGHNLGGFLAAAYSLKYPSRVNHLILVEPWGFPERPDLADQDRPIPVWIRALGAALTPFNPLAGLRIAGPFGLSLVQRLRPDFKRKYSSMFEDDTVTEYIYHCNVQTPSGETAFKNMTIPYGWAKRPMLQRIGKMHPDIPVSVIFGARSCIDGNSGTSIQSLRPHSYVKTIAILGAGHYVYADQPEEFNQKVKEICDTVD
MBD2 DNA inh – MBD2-methylated oligo binding inhibition | inhibition, % at 4.4 µM | TR-FRET, MBD2 binding to methylated oligonucleotide | AID 686964 | hit rate 0.31% among 370,000 | Q9UBB5; in the data active = inhibition above about 13%
Rin1-Abl confirm – confirmation of inhibitors of human Rin1-Abl interaction | TR-FRET Rin1-Abl binding, purified proteins | inhibition, % at 7.35 µM | hit rate 49% among 1,300 | shares compounds with Rin1 Abl inh
GFP quencher – GFP fluorescence interference artifact | shares compounds with Rin1 Abl inh | inhibitors/quenchers counterscreen | inhibition, % at 6.75 µM | hit rate 8.5% among 1,300 | AID 602125;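 note: ABL1-eGFP fusion protein alone without its partner RIN1-SBP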
GFP quench DR – counter-screen for Rin1-Abl inhibitors: GFP quenchers, dose response. shares compounds with Rin1 Abl inh. 230 tested, under 10 active. GFP fluorescence interference/quenching counterscreen. IC50, µM. AID 602182; call rule not given here;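 note: ABL1-eGFP fusion protein alone without its RIN1 binding partner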
Large screens that a line does not name were inactive (follow-up assays come after a bar, where shown). Rows were chosen to be rich in hits. Some 2.5% of all compounds tested hit in one or more screens of this group. Cut-off read from the data, not from the text of the source, unless noted: active = inhibition above about 6.5%; inactive = the rest.

Nc1cc2nsnc2cc1Br	Rin1 Abl inh 10.2 | Rin1-Abl confirm 26.5 | GFP quencher 9.5
C#CCCCN([C@@H](CC(C)C)C(=O)OC)S(=O)(=O)c1ccc(F)cc1Br	none (no result: Arr AP2 block, Rin1 Abl inh, B2AR ag, ABHD5 PLIN5 PPI)
COc1ccccc1/C=C/CN1CCC(Oc2ccc(C(=O)N3CCCCC3)cc2)CC1	Rin1 Abl inh 10 | Rin1-Abl confirm 8.4 | GFP quencher inactive
COC(=O)[C@@]12CCCCC=C1N(CCc1ccc(Cl)cc1)C(=O)[C@H]2CC(=O)NCc1cccc(C(F)(F)F)c1	none (no result: Arr AP2 block, Rin1 Abl inh, B2AR ag, ABHD5 PLIN5 PPI)
COc1ccc(C(=O)NCCN2C(=O)C3C4C=CC(C4)C3C2=O)cc1OC (stereo not drawn)	none (no result: Arr AP2 block, Rin1 Abl inh, B2AR ag, ABHD5 PLIN5 PPI)
CN1CC2(C)OC(=O)C(Cl)=C2CC1c1ccccc1 (stereo not drawn)	Rin1 Abl inh 6.2 | Rin1-Abl confirm inactive | GFP quencher inactive
O=C1COc2ccc(C(=O)COC(=O)Cc3ccccc3F)cc2N1	none
Cc1ccc(/C=C2\SC(=S)N(C3CCS(=O)(=O)C3)C2=O)cc1 (stereo not drawn)	none
CC1(Cc2ccc(C(F)(F)F)o2)C(=O)Nc2ccc(-c3cccc(C(F)(F)F)c3)cc21 (stereo not drawn)	none (no result: Arr AP2 block, B2AR ag)
CC(=O)Oc1ccc(/C=C2/C(=O)N(c3ccccc3)N=C2C)cc1	Rin1 Abl inh 11, MBD2 DNA inh 24 | Rin1-Abl confirm inactive | GFP quencher inactive
CCOC(=O)C1CCCN(CC(O)COCc2ccc3c(c2)OCO3)C1 (stereo not drawn)	Rin1 Abl inh 6.4 | Rin1-Abl confirm inactive | GFP quencher inactive
CN(C)CCNC(=O)c1cccc(S(=O)(=O)Nc2ccc(F)cc2)c1	Rin1 Abl inh 9.2 | Rin1-Abl confirm inactive | GFP quencher inactive
O=C(CC1C(=O)NCCN1Cc1c(F)cccc1Cl)NCCC1=CCCCC1 (stereo not drawn)	none
CC(C)(C)OC(=O)C1[C@H](O)C=CC[C@H]1S(=O)c1ccccc1 (stereo partly drawn)	none (no result: Arr AP2 block, Rin1 Abl inh, B2AR ag, ABHD5 PLIN5 PPI)
CN(CC(=O)Nc1ccccc1Br)C(=O)CNC(=O)c1ccc(Oc2ccccc2)cc1	Rin1 Abl inh 7.6 | Rin1-Abl confirm inactive | GFP quencher inactive
CC1(c2nnc(-c3ccncc3)o2)CC(c2ccc(F)cc2)=NO1 (stereo not drawn)	Rin1 Abl inh 42.9 | Rin1-Abl confirm 41.7 | GFP quencher inactive | GFP quench DR inactive
Cc1cc(C)cc(NC(=O)N2CCNC(=O)C2CC(=O)Nc2cc(Cl)ccc2Cl)c1 (stereo not drawn)	Rin1 Abl inh 10 | Rin1-Abl confirm 8.0 | GFP quencher inactive
CCOC(=O)CCCCCC(=O)Nc1ccc2c(c1)C(=O)N([C@H](C)CO)C[C@H](C)[C@@H](CN(C)C(=O)Nc1ccccc1)OCCCC[C@@H](C)O2	Rin1 Abl inh 15.6 (no result: Arr AP2 block, B2AR ag) | Rin1-Abl confirm 22.3 | GFP quencher inactive | GFP quench DR inactive
Cc1ccc(-c2cc(C(=O)NN=Cc3cccc(Oc4ccccc4)c3)[nH]n2)cc1C	none (no result: Arr AP2 block, Rin1 Abl inh, B2AR ag, ABHD5 PLIN5 PPI)
O=C(O)c1cc(N2N=C(C(F)(F)F)/C(=C/C=C/c3ccco3)C2=O)ccc1Cl	UHRF1 MBD2 ctr 97, Rin1 Abl inh 12, ABHD5 PLIN5 PPI 22, MBD2 DNA inh 108 | Rin1-Abl confirm inactive | GFP quencher 26
COC(=O)c1ccccc1NC(=O)CSc1nnc(-c2ccncc2)o1	Rin1 Abl inh 16 | Rin1-Abl confirm 16 | GFP quencher inactive
Cc1[nH][nH]c(=O)c1C(c1ccc(-c2ccc(Cl)c(Cl)c2)o1)c1c(C)[nH][nH]c1=O	Rin1 Abl inh 12.8 | Rin1-Abl confirm inactive | GFP quencher inactive
CN(C)c1ncnc2c1ncn2[C@H]1CN(Cc2ccc(-c3ccccc3)cc2)C[C@@H](CO)O1	Rin1 Abl inh 20 (no result: Arr AP2 block, B2AR ag) | Rin1-Abl confirm 15 | GFP quencher inactive
CC1(c2nnc(-c3ccncc3)o2)CC(c2c(Cl)cccc2Cl)=NO1 (stereo not drawn)	Rin1 Abl inh 37.5 | Rin1-Abl confirm 27.4 | GFP quencher inactive
COc1ccccc1CN1C[C@@H]2C[C@@H](c3ccc4nsnc4c3)N3CCC[C@@]23C1=O	Rin1 Abl inh 22.4 | Rin1-Abl confirm 24.8 | GFP quencher inactive | GFP quench DR inactive
O=C(Nc1ccn([C@H]2CC[C@@H](CO)O2)c(=O)n1)c1ccccc1	Rin1 Abl inh 24.0 | Rin1-Abl confirm 22.0 | GFP quencher inactive | GFP quench DR inactive
CC(=O)Nc1cccc(C(=O)Nc2ccccc2C(=O)O)c1	Rin1 Abl inh 17.5 | Rin1-Abl confirm inactive | GFP quencher inactive
Oc1ccc(/C=N/Nc2ccnc3cc(Cl)ccc23)cc1O	Rin1 Abl inh 11 | Rin1-Abl confirm inactive | GFP quencher inactive
OC(c1ccccc1)(c1ccccc1)C1CCN(CCCNc2ccccc2Br)CC1	none (no result: Arr AP2 block, Rin1 Abl inh, B2AR ag, ABHD5 PLIN5 PPI)
OC(COCc1ccc2c(c1)OCO2)CN1CCCCC1 (stereo not drawn)	none
Cn1cc(C(C[N+](=O)[O-])c2ccccc2)c2ccccc21 (stereo not drawn)	none
COc1ccc(CNC(=O)c2sc(=O)n(Cc3cc(Cl)ccc3OC)c2C)cc1	none (no result: Arr AP2 block, B2AR ag)
O=C(Nc1ccc(O)cc1C(=O)O)c1cccc(Br)c1	Rin1 Abl inh 15.6 | Rin1-Abl confirm 23.5 | GFP quencher inactive | GFP quench DR inactive
O=C(C1=COCCO1)N(Cc1nnc(-c2ccc(Cl)cc2)o1)C1CC1	none
C[C@H]1[C@@H](NC(=O)c2ccc(Cl)cc2)CC[C@@]23CCCN2C(=O)CCC[C@@H]13	none (no result: Arr AP2 block, Rin1 Abl inh, B2AR ag, ABHD5 PLIN5 PPI)
O=C(c1ccc(-c2ccc([N+](=O)[O-])cc2)o1)N1CCCCC1	none
CCOC(=O)C1=C(COC(=O)CNC(=O)c2ccc(C(C)(C)C)cc2)NC(=O)NC1C (stereo not drawn)	none
O=C(Nc1nc(-c2cc(Cl)sc2Cl)cs1)c1ccc(Br)s1	Rin1 Abl inh 6.0, MBD2 DNA inh 21 | Rin1-Abl confirm inactive | GFP quencher inactive
c1ccc(C(c2ccccn2)c2ccccn2)cc1	Rin1 Abl inh 6.5 | Rin1-Abl confirm 7.3 | GFP quencher inactive
O=C(NCCc1nc2ccccc2n1CCOc1ccc2cccnc2c1)C1CCCCC1	none (no result: Arr AP2 block, Rin1 Abl inh, B2AR ag, ABHD5 PLIN5 PPI)
COc1ccc(C(=O)Nc2ccccc2C(=O)O)cc1Cl	none
COCCNc1ncnc2c1ncn2[C@H]1CN(Cc2ccc(F)cc2)C[C@@H](CO)O1	none (no result: Arr AP2 block, B2AR ag)
Cn1c(CCNC(=O)c2ccco2)nc2cc(NS(=O)(=O)c3ccc(Cl)cc3)ccc21	Rin1 Abl inh 5.7 | Rin1-Abl confirm inactive | GFP quencher inactive
